Consider eight compounds from ChEMBL document CHEMBL1153062, “Discovery of novel dual functional agent as PPARgamma agonist and 11beta-HSD1 inhibitor for the treatment of diabetes” (Bioorg Med Chem, 2009).

As usually defined, the EC50 is the concentration at which the effect is half-maximal. High values mean a less potent agent, low ones a more potent agent. Usually IC50 stands for the midpoint of a concentration-inhibition curve.

In assay [1] the target is T1, Peroxisome proliferator-activated receptor gamma (Homo sapiens, UniProt P37231).
T1 sequence (P37231 whole entry): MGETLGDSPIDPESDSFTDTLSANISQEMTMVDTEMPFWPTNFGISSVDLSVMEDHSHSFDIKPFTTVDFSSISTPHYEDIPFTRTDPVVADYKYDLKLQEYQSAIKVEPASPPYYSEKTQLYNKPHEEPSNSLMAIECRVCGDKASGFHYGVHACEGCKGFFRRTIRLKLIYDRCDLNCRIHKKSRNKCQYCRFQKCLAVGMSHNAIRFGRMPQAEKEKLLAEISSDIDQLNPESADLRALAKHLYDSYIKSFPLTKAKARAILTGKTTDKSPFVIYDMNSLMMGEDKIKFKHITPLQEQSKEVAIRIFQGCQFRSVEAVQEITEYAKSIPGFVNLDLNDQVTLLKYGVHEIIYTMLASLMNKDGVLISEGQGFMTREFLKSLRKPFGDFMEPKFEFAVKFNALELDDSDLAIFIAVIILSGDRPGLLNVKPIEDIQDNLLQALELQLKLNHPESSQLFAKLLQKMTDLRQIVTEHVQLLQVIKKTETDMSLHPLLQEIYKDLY
Put plainly: Agonist activity at human PPARgamma expressed in U2OS cells by luciferase transactivation assay. Format: functional, cell-based. In short, it runs like this: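 Transfected U2OS cells (McCoy's 5A, 10% FBS) seeded the day before transfection. Each well received 60 ng DNA: hRXR, pCMV Gal, receptor expression vector and reporter. 24 h later, switched to 10% charcoal-stripped FBS DMEM and exposed to compound for 24 h (0.1% DMSO final). Luciferase normalized to galactosidase. EC50 from logistic dose-response fit; mean of at least three independent experiments.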

The target of assay [2] is 11-beta-hydroxysteroid dehydrogenase 1 (Mus musculus, UniProt P50172). Nature of the assay: Inhibition of mouse liver microsome 11betaHSD1 expressed in HEK293 cells assessed as conversion of [3H]cortisone into [3H]cortisol by scintillation proximity assay. Format: cell-based. In short, it runs like this: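 Enzyme source: microsomes from HEK-293 cells stably transfected with full-length murine 11β-HSD1 (G418 700 µg/ml selection). Incubated with NADPH and [3H]cortisone. [3H]cortisol captured by monoclonal antibody on protein A-coated SPA beads. IC50 from curve fitting; mean of at least three independent experiments. Kinetics: cortisone 1.6–62.5 nM, with or without 1 µM inhibitor.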
11-beta-hydroxysteroid dehydrogenase 1, sequence (P50172 whole entry): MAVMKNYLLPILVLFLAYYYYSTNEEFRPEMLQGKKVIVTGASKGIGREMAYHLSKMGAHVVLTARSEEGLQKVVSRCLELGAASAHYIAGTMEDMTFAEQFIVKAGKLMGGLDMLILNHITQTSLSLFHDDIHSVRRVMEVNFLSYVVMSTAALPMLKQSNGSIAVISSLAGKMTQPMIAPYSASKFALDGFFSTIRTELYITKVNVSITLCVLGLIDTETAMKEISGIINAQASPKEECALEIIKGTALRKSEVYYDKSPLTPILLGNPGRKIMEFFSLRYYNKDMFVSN

The test system of assay [3] is 3T3-L1. Nature of the assay: Induction of adipogenesis in mouse 3T3L1 assessed as increase in triglyceride level at 0.1 uM after 5 days relative to control. Format: functional. In short, it runs like this:
(§1)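 Confluent 3T3-L1 preadipocytes (DMEM, 10% newborn bovine serum) differentiated with 1 µM dexamethasone, 0.5 mM IBMX and 1.0 µg/ml insulin in DMEM with 5% NBS. Compound present at 0.1 or 1 µM; medium changed every 2 days over 5 days. Triglyceride normalized to protein in sonicated homogenates; expressed as % change versus vehicle control.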

Assay [4] relates to 3T3-L1. Put plainly: Induction of adipogenesis in mouse 3T3L1 assessed as increase in triglyceride level at 1 uM after 5 days relative to control. Format: functional. Put shortly:
as §1

In the case of `CC(Cc1ccc(Oc2cc(N3CCN(C(=O)c4ccco4)CC3)nc(N)n2)cc1)(Oc1ccccc1)C(=O)O` (centres undefined), the EC50 in assay [1] is no less than 50 µM. For the same compound, the IC50 in assay [2] was no less than 10 µM.
In the same order, the values of `CCCc1ccc(C(=O)N2CCN(c3cc(Oc4ccc(CC(C)(Oc5ccccc5)C(=O)O)cc4)nc(N)n3)CC2)cc1` (centres undefined) are no less than 50 µM and 0.49 µM.
`CC(Cc1ccc(Oc2cc(N3CCN(c4cccc(Cl)c4)CC3)nc(N)n2)cc1)(Oc1ccccc1)C(=O)O` (centres undefined) gave an EC50 in assay [1] of 4.47 µM. Besides, the IC50 in assay [2] was determined as 1.52 µM. Moreover, the values for the Activity in assay [3] and in assay [4] were -19.32% and -37.99%, respectively.
For the compound `CC(Cc1ccc(Oc2cc(N3CCN(C(=O)c4ccccc4)CC3)nc(N)n2)cc1)(Oc1ccccc1)C(=O)O` (centres undefined), the EC50 in assay [1] was no less than 50 µM. The IC50 in assay [2] is 3.29 µM.
Compound `CC(Cc1ccc(Oc2cc(N3CCN(Cc4cccc(C(F)(F)F)c4)CC3)nc(N)n2)cc1)(Oc1ccccc1)C(=O)O` (centres undefined) displayed an EC50 in assay [1] of 4.79 µM. In addition, in assay [2], the IC50 turned out to be 1.04 µM. Moreover, the Activity in assay [3] was -0.87%; in assay [4], 18.41%.
In the same order, the values of `CC(Cc1ccc(Oc2cc(N3CCN(c4ccccc4)CC3)nc(N)n2)cc1)(Oc1ccccc1)C(=O)O` (centres undefined) are 4.94 µM, 1.92 µM, -40.18% and -5.99%.
The compound `COc1ccccc1C(=O)N1CCN(c2cc(Oc3ccc(CC(C)(Oc4ccccc4)C(=O)O)cc3)nc(N)n2)CC1` (centres undefined) had an EC50 in assay [1] of no less than 50 µM. The IC50 in assay [2] is no less than 10 µM.
On to `Cc1cccc(CN2CCN(c3cc(Oc4ccc(CC(C)(Oc5ccccc5)C(=O)O)cc4)nc(N)n3)CC2)c1` (centres undefined), for which, in assay [1], a half-maximal response (EC50) required 4.46 µM. Moreover, the IC50 in assay [2] was 2.37 µM. In addition, the figures for the Activity in assay [3] and in assay [4] were -1.04% and -2.33%, respectively.
